Published values gathered from unrelated publications.
Protocols differ between the studies behind these lines.
CDK1 with cyclin A: Cyclin-dependent kinase 1, with cyclin A (CDK1, Homo sapiens, UniProt P06493)
CDK1 with cyclin B: Cyclin-dependent kinase 1, with cyclin B (CDK1, Homo sapiens, UniProt P06493)
CDK1 with cyclin B1: Cyclin-dependent kinase 1, with cyclin B1 (CDK1, Homo sapiens, UniProt P06493)
CDK1: Cyclin-dependent kinase 1 (CDK1, Homo sapiens, UniProt P06493)

SMILES	target	read-out	action	technique	concentration	quantity	value
CC(C)(O)[C@H]1CC[C@H](Nc2ccc3ncc(-c4cccc(C(F)(F)F)c4)n3n2)CC1	CDK1 with cyclin A	enzyme activity	inhibitor	–	1 µM	remaining activity	95.4%
O=C(Nc1cnn(-c2csc(C(=O)NC3COC3)c2)c1)Nc1c(F)cccc1Cl	Cyclin-dependent kinase 1, with cyclin E (CDK1, Homo sapiens, UniProt P06493)	enzyme activity	inhibitor	–	5 µM	remaining activity	98.4%
N#CCCc1ccc2c(c1)-c1[nH]c3ccc([N+](=O)[O-])cc3c1CC(=O)N2	CDK1 with cyclin B	cell-free assay	–	–	0.5 µM	remaining signal	9.89%
CNC(=O)c1cc(Oc2ccc(NC(=O)Nc3ccc(Cl)c(C(F)(F)F)c3)cc2)ccn1	CDK1 with cyclin B	enzyme activity	inhibitor	–	0.3 µM	inhibition	-5%
C=CC(=O)Nc1cc(Nc2nccc(Nc3cc(Cl)c(F)cc3C(C)(C)O)n2)c(OC)cc1N1CC[C@@H](N(C)C)C1	CDK1 with cyclin B	enzyme activity	inhibitor	–	1 µM	inhibition	-13%
CN1CC(Oc2cnc(C#N)cc2-c2ccn3nc(NC(=O)C4CC4)cc3c2)C1	CDK1 with cyclin B	enzyme activity	inhibitor	–	1 µM	inhibition	-8%
Nc1nc(Nc2ccc(S(N)(=O)=O)cc2)nn1C(=O)c1c(F)cccc1F	CDK1 with cyclin A	cell-free assay	–	–	0.5 µM	remaining signal	10.3%
CC(C)c1ccc(NC(=O)c2cccs2)c(-c2nc3ccccc3[nH]c2=O)c1	CDK1 with cyclin B	enzyme activity	inhibitor	–	1 µM	activity vs control	107%
Cc1ccc(Nc2nccc(N(C)c3ccc4c(C)n(C)nc4c3)n2)cc1S(N)(=O)=O	CDK1 with cyclin B	enzyme activity	inhibitor	–	0.3 µM	inhibition	14%
O=C1NC(=O)c2cc(Nc3ccc(F)cc3)c(Nc3ccc(F)cc3)cc21	CDK1 with cyclin A	cell-free assay	–	–	0.5 µM	remaining signal	96.1%
CC(C)(C)c1nc(-c2cccc(NS(=O)(=O)c3c(F)cccc3F)c2F)c(-c2ccnc(N)n2)s1	CDK1 with cyclin B1	enzyme activity	inhibitor	radiometric	1 µM	remaining activity	89%
CC(C)n1cnc2c(Nc3cccc(Cl)c3)nc(NCCO)nc21	CDK1 with cyclin A	cell-free assay	–	–	0.5 µM	remaining signal	78.5%
Cc1ccc(NC(=O)c2ccc(C)c(C(F)(F)F)c2)cc1C#Cc1nn(C2CCC(O)CC2)c2ncnc(N)c12 (stereo not shown)	CDK1 with cyclin B	cell-free assay	–	–	10 µM	remaining signal	104%
Cc1sc(C(=O)NC2COC2)cc1-n1cc(NC(=O)Nc2c(F)cccc2Cl)cn1	CDK1 with cyclin A	enzyme activity	inhibitor	–	10 µM	remaining activity	105%
COc1cccc2c(NCc3ccccc3)nc(-n3c(N)nc4ccccc43)nc12	CDK1	target engagement in cells	inhibitor	chemoproteomics	20 mM	inhibition	-2.6%
CC(C)(C)c1nc2c(s1)c1nc(N)ncc1c1ccc(NS(=O)(=O)c3c(F)cccc3F)c(F)c12	Cyclin-dependent kinase 1, with cyclin E1 (CDK1, Homo sapiens, UniProt P06493)	enzyme activity	inhibitor	radiometric	1 µM	remaining activity	83%
CCN(CC)c1ccc(C2=NNC(=O)CC2C)cc1[N+](=O)[O-] (stereo not shown)	CDK1 with cyclin B	enzyme activity	inhibitor	–	10 µM	remaining activity	111%
CNCc1ccc(-c2cc(-c3nc(-c4ccc(S(=O)(=O)C(C)C)cc4)cnc3N)on2)cc1	CDK1 with cyclin B	enzyme activity	inhibitor	–	0.4 µM	inhibition	0%
O=C1NC(=O)c2c1c1c3ccccc3[nH]c1n1cncc21	CDK1 with cyclin A	cell-free assay	–	–	0.5 µM	remaining signal	94.8%
CCN(CC)CCNC(=O)c1c(C)[nH]c(/C=C2\C(=O)Nc3ccc(F)cc32)c1C	CDK1 with cyclin B	enzyme activity	inhibitor	–	0.3 µM	inhibition	2%
c1ccc(CNc2nc(N3CCOc4ccccc43)nc3c2CCCC3)cc1	CDK1	target engagement in cells	inhibitor	chemoproteomics	20 mM	inhibition	-6.5%
CC(C)[C@H](CO)Nc1nc(Nc2cccc(Cl)c2)c2ncn(C(C)C)c2n1	CDK1 with cyclin B	cell-free assay	–	–	0.5 µM	remaining signal	34.9%
CC/C(=N\NC(=O)NCc1cccc(O)c1)c1ccc(O)c(C)c1O	CDK1 with cyclin B1	enzyme activity	inhibitor	–	0.1 µM	inhibition	-14.8%
COc1cc2ncnc(Nc3ccc(Oc4ccccc4)c(C)c3C)c2cc1OC	CDK1 with cyclin B	enzyme activity	inhibitor	–	1 µM	inhibition	3%
O=Nc1c(-c2c(O)[nH]c3ccccc23)[nH]c2ccccc12	CDK1 with cyclin A	cell-free assay	–	–	0.5 µM	remaining signal	88.4%
COc1cc(Cl)c(C(=O)N[C@@H](CN[C@H]2CC[C@@H](N)CC2)Cc2ccc(C#N)cc2)cc1-c1ccc(CN[C@H](C)c2ccc(C)cc2)o1	CDK1 with cyclin B	enzyme activity	inhibitor	–	1 µM	remaining activity	95%
O=C1Nc2ccc(Cl)cc2C1=Cc1cc(Cl)c(O)c(Cl)c1	CDK1 with cyclin B	cell-free assay	–	–	0.5 µM	remaining signal	96.3%
O=C(Nc1cnn(-c2csc(C(=O)NC3COC3)c2)c1)Nc1ccccc1Cl	CDK1 with cyclin B	enzyme activity	inhibitor	–	5 µM	remaining activity	92.6%
